A short description of data set [1]: Cytotoxicity against human THP-1 cells assessed as reduction in cell viability measured after 72 hr by MTT assay. The following applies: read-out: TC50. Type of data set: toxicity, cell-based. The gist of the method: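 Undifferentiated THP-1 cells exposed to 0.1–100 μM compound for 72 h. Viability read by MTT reduction at 570 nm. TC50 from concentration–response; three experiments.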

A short description of data set [2]: Metabolic stability of the compound in human THP-1 cells at 100 uM measured after 24 hrs by RP-HPLC analysis. Type of data set: ADME, cell-based. The settings on record: thp-1, 24 h. The gist of the method: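 Lysate from PMA-differentiated THP-1 cells (RIPA buffer) at 37 °C with compound at 100 μM, added from 10 mM DMSO stock. Aliquots deproteinized with CH3CN/0.1% TFA, centrifuged, filtered and quantified by RP-HPLC at 226/254 nm against external standards. Pseudo-first-order t1/2 from exponential decay fit; three independent experiments.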

Data set [3] is described as follows: n-Octanol/water distribution coefficient, log D of the compound at pH 7.4 measured after 4 hrs by shake flask method. Type of data set: physicochemical. Summed up:
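Shake-flask at room temperature between n-octanol and 50 mM phosphate buffer pH 7.4, ionic strength 0.15 M KCl. Phases were pre-saturated by 4 h shaking. Compound at about 0.1 mg/ml in buffer, shaken about 20 min with n-octanol, then centrifuged at 10000 rpm for 10 min.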

Data set [4] can be described thus: Stability of the compound in PBS at 100 uM at pH 7.4 measured after 24 hrs by RP-HPLC analysis. Type of data set: physicochemical. The following applies: buffer, pH 7.4, 24 h. The gist of the method: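 Compound added from 10 mM DMSO stock to 50 mM PBS pH 7.4 at 37 °C. Sampled at intervals over 48 h and analysed by RP-HPLC with UV detection at 226/254 nm against calibration standards.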

Data set [5] can be described thus: Metabolic stability of the compound in human serum at 100 uM measured after 24 hrs by RP-HPLC analysis. The format is ADME, cell-free. The gist of the method:
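Human male AB serum at 37 °C with compound at 100 μM (from 10 mM DMSO stock), sampled over 24 h. Aliquots deproteinized with CH3CN/0.1% TFA, centrifuged, filtered and analysed by RP-HPLC (phenyl column, 226/254 nm) with calibration 1-100 μM. Pseudo-first-order t1/2 from exponential decay fit.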

The structures appear in SMILES notation. Some results are limits rather than exact numbers.

On to `COC(=O)c1ccc(-c2noc(Cc3ccccc3Cl)n2)cc1`, for which the CC50 at 72 h in data set [1] was over 100 µM.
Take `CCOC(=O)CN(Cc1ccccc1)c1nnc(NC(=O)c2ccccc2Cl)s1`: in data set [1], the CC50 at 72 h is 91.6 µM.
For the molecule `CCOC(=O)CN(C)c1nnc(NC(=O)c2ccccc2Cl)s1`, the CC50 at 72 h in data set [1] came to 96.1 µM.
In the case of `O=C(O)Cn1nc(Cc2ccccc2Cl)oc1=O`, the Stability result in data set [2], in data set [4] and in data set [5] was “Stable” each time. This molecule also returned a logD at 4 h in data set [3] of -1.66. Besides, in data set [1], the CC50 at 72 h came out at 94.6 µM.
`CC(C)c1cc(Cl)cc(C(C)C)c1NC(=O)NS(=O)(=O)c1cc(C(C)(C)O)co1`: the CC50 at 72 h in data set [1] was found to be 92.5 µM.
Turning to `CC(C)(C)OC(=O)Cn1nc(Cc2ccccc2Cl)oc1=O`, the logD at 4 h in data set [3] turned out to be 3.1. In addition, the CC50 at 72 h in data set [1] amounted to 98.9 µM.
For the molecule `O=c1oc(Cc2ccccc2Cl)nn1Cc1nn[nH]n1`, the logD at 4 h in data set [3] is -1.09. In addition, the CC50 at 72 h in data set [1] was over 100 µM.
For `CCOC(=O)C1CCCN(c2nnc(NC(=O)c3ccccc3Cl)s2)C1` (centres undefined), in data set [1], the CC50 at 72 h was found to be 79.7 µM.
On to `COC(=O)c1ccc(-c2noc(Cc3cccc(C(F)(F)F)c3)n2)cc1`, for which the CC50 at 72 h in data set [1] is 94.5 µM.
Still for that read-out and setting: next, `CCOC(=O)c1ccc(Cn2nc(Cc3ccccc3Cl)oc2=O)cc1`: over 100 µM.
As to `COc1ccc(Cn2nc(Cc3ccccc3Cl)oc2=O)cc1`, the CC50 at 72 h in data set [1] was 64.8 µM.
On the same count and under the same terms, for `O=C(O)c1ccc(-c2nc(Cc3cccc(C(F)(F)F)c3)no2)cc1` the value was 27.3 µM.
In the case of `COC(=O)c1ccc(-c2nc(Cc3cccc(C(F)(F)F)c3)no2)cc1`, in data set [1], the CC50 at 72 h was over 100 µM.

(Values after ChEMBL document CHEMBL5335784, “Discovery of a novel 1,3,4-oxadiazol-2-one-based NLRP3 inhibitor as a pharmacological agent to mitigate cardiac and metabolic complications in an experimental model of diet-induced metaflammation” (Eur J Med Chem, 2023).)
